Laboratory results published in ChEMBL document CHEMBL3526048, “In vitro metabolism of rivoglitazone, a novel peroxisome proliferator-activated receptor γ agonist, in rat, monkey, and human liver microsomes and freshly isolated hepatocytes” (Drug Metab Dispos, 2011).

What was measured:
Cytochrome P450 2D6 [1] = target: T1, Cytochrome P450 2D6 (Homo sapiens, UniProt P10635); experiment: Activity of human CYP2D6 expressed in microsomes isolated from baculovirus infected insect cell assessed as enzyme-mediated compound formation treated with [14C]-rivoglitazone at 20 uM after 2 hrs by radio-HPLC/LC-MS/MS analysis in presence of NADPH-generating system; assay type: ADME
T1 sequence (P10635 whole entry): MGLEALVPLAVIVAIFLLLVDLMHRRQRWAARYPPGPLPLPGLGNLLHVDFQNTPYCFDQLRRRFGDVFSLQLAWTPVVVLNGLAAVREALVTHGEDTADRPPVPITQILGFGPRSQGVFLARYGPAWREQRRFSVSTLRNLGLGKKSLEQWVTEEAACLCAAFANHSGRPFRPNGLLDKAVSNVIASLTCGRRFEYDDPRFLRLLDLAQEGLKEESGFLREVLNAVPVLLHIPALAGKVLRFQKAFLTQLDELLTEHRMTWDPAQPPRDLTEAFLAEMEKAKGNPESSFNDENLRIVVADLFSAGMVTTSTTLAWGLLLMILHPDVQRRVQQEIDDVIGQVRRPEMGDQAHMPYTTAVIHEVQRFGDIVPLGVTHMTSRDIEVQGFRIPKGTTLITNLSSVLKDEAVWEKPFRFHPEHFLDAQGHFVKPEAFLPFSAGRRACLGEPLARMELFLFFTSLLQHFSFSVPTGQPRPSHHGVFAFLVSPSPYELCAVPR
In short: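 Baculovirus-insect-cell microsomes expressing the human CYP (1 mg/ml protein) were incubated with [14C]rivoglitazone (20 μM) in 50 mM potassium phosphate (pH 7.4) or 100 mM Tris-HCl (pH 7.5) with an NADPH-generating system (2 mM NADP+, 20 mM glucose 6-phosphate, 2 units/ml G6PDH, 10 mM MgCl2) for 2 h at 37°C. Insect-cell control supersomes served as the control. Reactions were stopped with acetonitrile, and the concentrated supernatants were analysed by radio-HPLC, LC-MS and LC-MS/MS.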

Liver microsome [2] = experiment: Drug metabolism in Sprague-Dawley rat liver microsomes assessed as formation of 2-((4-((2,4-dioxothiazolidin-5-yl)methyl)phenoxy)methyl)-1-methyl-1H-benzo[d]imidazol-6-yl hydrogen sulfate at 20 uM by radio-HPLC/LC-MS/MS analysis; assay type: ADME
Cytochrome P450 1A2 = target: T2, Cytochrome P450 1A2 (Homo sapiens, UniProt P05177); experiment: Activity of human CYP1A2 expressed in microsomes isolated from baculovirus infected insect cell assessed as enzyme-mediated 3-(4-((6-methoxy-1-methyl-1H-benzo[d]imidazol-2-yl)methoxy)phenyl)-2-(methylsulfonyl)propanamide formation at 20 uM after 2 hrs by radio-HPLC/LC-MS/MS analysis in presence of NADPH-generating system/SAM; assay type: ADME
T2 sequence (P05177 whole entry): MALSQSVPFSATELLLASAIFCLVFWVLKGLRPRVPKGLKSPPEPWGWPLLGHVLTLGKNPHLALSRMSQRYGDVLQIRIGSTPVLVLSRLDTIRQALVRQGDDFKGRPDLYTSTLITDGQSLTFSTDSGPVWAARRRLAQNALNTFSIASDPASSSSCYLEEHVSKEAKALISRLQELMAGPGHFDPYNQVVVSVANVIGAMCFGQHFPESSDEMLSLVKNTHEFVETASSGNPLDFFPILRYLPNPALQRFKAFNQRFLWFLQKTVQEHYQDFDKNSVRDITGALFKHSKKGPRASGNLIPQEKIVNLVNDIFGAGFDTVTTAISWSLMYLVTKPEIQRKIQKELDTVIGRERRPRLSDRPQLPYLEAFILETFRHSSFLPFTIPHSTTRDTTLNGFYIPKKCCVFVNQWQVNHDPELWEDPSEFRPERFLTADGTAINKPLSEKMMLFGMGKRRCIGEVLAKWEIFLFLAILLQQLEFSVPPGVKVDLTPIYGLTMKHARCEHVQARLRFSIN

[3] = Drug metabolism in cynomolgus monkey liver microsomes assessed as formation of 5-(4-((6-methoxy-1H-benzo[d]imidazol-2-yl)methoxy)benzyl)thiazolidine-2,4-dione at 20 uM after 2 hrs by radio-HPLC/LC-MS/MS analysis in presence of NADPH-generating system and NADPH-generating system/SAM; assay type: ADME, Macaca fascicularis
Cytochrome P450 2D6 [4] = target: T1, Cytochrome P450 2D6; experiment: Activity of human CYP2D6 expressed in microsomes isolated from baculovirus infected insect cell assessed as enzyme-mediated 5-(4-((6-hydroxy-1-methyl-1H-benzo[d]imidazol-2-yl)methoxy)benzyl)thiazolidine-2,4-dione formation at 20 uM after 2 hrs by radio-HPLC/LC-MS/MS analysis in presence of NADPH-generating system and NADPH-generating system/SAM; assay type: ADME
[5] = target: T3, UDP-glucuronosyltransferase 1A6 (Homo sapiens, UniProt P19224); experiment: Activity of human UGT1A6 expressed in microsomes isolated from baculovirus infected insect cell assessed as enzyme-mediated (2S,3S,4S,5R,6R)-6-((1-carboxy-2-(4-((6-methoxy-1-methyl-1H-benzo[d]imidazol-2-yl)methoxy)phenyl)ethylthio)carbonylamino)-3,4,5-trihydroxytetrahydro-2H-pyran-2-carboxylic acid formation at 20 uM after 4 hrs by radio-HPLC/LC-MS/MS analysis in presence of UDPGA; assay type: ADME
T3 sequence (P19224 whole entry): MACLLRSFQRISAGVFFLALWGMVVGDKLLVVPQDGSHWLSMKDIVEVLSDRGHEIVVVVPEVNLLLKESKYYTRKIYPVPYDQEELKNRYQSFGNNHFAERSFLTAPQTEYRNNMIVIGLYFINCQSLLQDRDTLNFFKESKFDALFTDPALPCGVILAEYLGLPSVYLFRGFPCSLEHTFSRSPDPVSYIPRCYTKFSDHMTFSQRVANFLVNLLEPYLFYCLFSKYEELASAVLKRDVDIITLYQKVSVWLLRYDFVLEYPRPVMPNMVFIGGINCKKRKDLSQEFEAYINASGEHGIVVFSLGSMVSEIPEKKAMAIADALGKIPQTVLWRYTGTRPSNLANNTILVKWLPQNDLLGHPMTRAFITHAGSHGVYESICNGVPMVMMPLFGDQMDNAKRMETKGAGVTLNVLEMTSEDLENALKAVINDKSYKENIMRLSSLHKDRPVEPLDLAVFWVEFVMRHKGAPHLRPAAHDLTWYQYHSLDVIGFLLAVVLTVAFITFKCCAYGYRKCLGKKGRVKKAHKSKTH

[6] = Drug metabolism in human hepatocytes assessed as formation of 5-(4-((6-methoxy-1H-benzo[d]imidazol-2-yl)methoxy)benzyl)thiazolidine-2,4-dione at 30 uM after 3 hrs by radio-HPLC/LC-MS/MS analysis in presence of NADPH-generating system and NADPH-generating system/SAM; assay type: ADME, cell-based, Hepatocyte
Cytochrome P450 3A5 [7] = target: T4, Cytochrome P450 3A5 (Homo sapiens, UniProt P20815); experiment: Activity of human CYP3A5 expressed in microsomes isolated from baculovirus infected insect cell assessed as enzyme-mediated (2S,3S,4S,5R,6R)-3,4,5-trihydroxy-6-(5-(4-((6-methoxy-1-methyl-1H-benzo[d]imidazol-2-yl)methoxy)benzyl)-2,4-dioxothiazolidin-3-yl)tetrahydro-2H-pyran-2-carboxylic acid formation at 20 uM after 2 hrs by radio-HPLC/LC-MS/MS analysis in presence of UDPGA and UDPGA/SAM; assay type: ADME
T4 sequence (P20815 whole entry): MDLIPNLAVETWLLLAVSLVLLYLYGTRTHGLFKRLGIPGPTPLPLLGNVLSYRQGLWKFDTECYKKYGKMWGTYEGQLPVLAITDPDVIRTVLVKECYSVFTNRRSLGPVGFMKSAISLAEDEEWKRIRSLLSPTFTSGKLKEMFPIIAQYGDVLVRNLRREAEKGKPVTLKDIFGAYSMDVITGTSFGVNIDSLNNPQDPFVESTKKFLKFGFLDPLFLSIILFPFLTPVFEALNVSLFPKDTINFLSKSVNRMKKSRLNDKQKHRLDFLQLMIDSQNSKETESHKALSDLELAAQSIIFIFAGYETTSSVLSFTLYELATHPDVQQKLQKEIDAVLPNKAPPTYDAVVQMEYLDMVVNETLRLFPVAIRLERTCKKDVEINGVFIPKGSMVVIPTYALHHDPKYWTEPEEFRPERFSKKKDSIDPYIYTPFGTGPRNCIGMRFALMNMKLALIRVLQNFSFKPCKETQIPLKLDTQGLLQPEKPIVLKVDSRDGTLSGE

Cytochrome P450 3A5 [8] = target: T4, Cytochrome P450 3A5; experiment: Activity of human CYP3A5 expressed in microsomes isolated from baculovirus infected insect cell assessed as enzyme-mediated 3-(4-((6-methoxy-1-methyl-1H-benzo[d]imidazol-2-yl)methoxy)phenyl)-2-(methylsulfinyl)propanamide formation at 20 uM after 2 hrs by radio-HPLC/LC-MS/MS analysis in presence of NADPH-generating system/SAM; assay type: ADME
In short: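 cDNA-expressed human CYP3A5 in baculovirus-insect-cell microsomes (1 mg/ml protein) was incubated with [¹⁴C]rivoglitazone (20 μM) in 50 mM potassium phosphate (pH 7.4) or 100 mM Tris-HCl (pH 7.5). NADPH-generating system: 2 mM NADP⁺, 20 mM glucose 6-phosphate, 2 units/ml G6PDH, 10 mM MgCl₂. Incubation ran 2 h at 37°C with shaking; insect-cell control supersomes served as control. Acetonitrile stop, supernatant concentrated, then radio-HPLC, LC-MS and LC-MS/MS.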

Liver microsome [9] = experiment: Drug metabolism in Sprague-Dawley rat liver microsomes assessed as formation of 5-hydroxy-5-(4-((6-methoxy-1-methyl-1H-benzo[d]imidazol-2-yl)methoxy)benzyl)thiazolidine-2,4-dione at 20 uM after 2 hrs by radio-HPLC/LC-MS/MS analysis in presence of NADPH-generating system and NADPH-generating system/SAM; assay type: ADME
Cytochrome P450 3A4 = Cytochrome P450 3A4 (Homo sapiens, UniProt P08684); experiment: Activity of human CYP3A4 expressed in microsomes isolated from baculovirus infected insect cell assessed as enzyme-mediated 3-(4-((6-methoxy-1-methyl-1H-benzo[d]imidazol-2-yl)methoxy)phenyl)-2-(methylthio)propanoic acid formation at 20 uM after 2 hrs by radio-HPLC/LC-MS/MS analysis in presence of NADPH-generating system/SAM and UDPGA/SAM; assay type: ADME
Sequence of Cytochrome P450 3A4 (P08684 whole entry): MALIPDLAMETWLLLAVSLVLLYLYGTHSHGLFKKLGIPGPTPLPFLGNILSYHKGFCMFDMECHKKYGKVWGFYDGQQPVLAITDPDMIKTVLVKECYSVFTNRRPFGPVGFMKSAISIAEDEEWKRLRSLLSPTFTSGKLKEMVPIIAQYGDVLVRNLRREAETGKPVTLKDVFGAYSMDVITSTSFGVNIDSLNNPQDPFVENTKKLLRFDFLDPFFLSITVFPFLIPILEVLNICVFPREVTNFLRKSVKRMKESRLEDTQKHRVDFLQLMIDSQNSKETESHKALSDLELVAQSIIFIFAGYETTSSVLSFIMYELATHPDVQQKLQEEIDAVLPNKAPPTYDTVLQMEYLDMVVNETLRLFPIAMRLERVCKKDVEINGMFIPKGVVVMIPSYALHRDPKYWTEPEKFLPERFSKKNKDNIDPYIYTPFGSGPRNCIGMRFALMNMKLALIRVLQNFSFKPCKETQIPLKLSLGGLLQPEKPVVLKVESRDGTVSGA

| Drug metabolism (Cytochrome P450 2D6 [1]) | Drug metabolism (Liver microsome [2]) | Drug metabolism (Cytochrome P450 1A2) | Drug metabolism [3] | Drug metabolism (Cytochrome P450 2D6 [4]) | Drug metabolism [5] | Drug metabolism [6] | Drug metabolism (Cytochrome P450 3A5 [7]) | Drug metabolism (Cytochrome P450 3A5 [8]) | Drug metabolism (Liver microsome [9]) | Drug metabolism (Cytochrome P450 3A4) | Structure (SMILES) |
| --- | --- | --- | --- | --- | --- | --- | --- | --- | --- | --- | --- |
| metabolite_detected | – | – | – | – | – | – | – | – | – | – | COc1ccc2nc(COc3ccc(CC(S)C(=O)O)cc3)n(C)c2c1 (stereo unspecified) |
| – | metabolite_not_detected | metabolite_not_detected | metabolite_detected | metabolite_detected | metabolite_not_detected | metabolite_detected | metabolite_not_detected | metabolite_not_detected | metabolite_detected | metabolite_not_detected | COc1ccc2nc(COc3ccc(C[14CH]4SC(=O)NC4=O)cc3)n(C)c2c1.Cl (racemic) |
